One may read the IC20 as the concentration at which the effect reaches the 20% level. As usually defined, the IC50 is the concentration at which inhibition is half-maximal.

The subject of test [1] is HPNE. Kind of test: MTT proliferation assay, HPNE cells. Format: cell-based. Particulars: Homo sapiens, 24 h; for IC20: read-out: Approx. IC20; for IC50: read-out: Approx. IC50. Put shortly: (§1)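 Cells were seeded at 4 × 10^3/well in 96-well plates and dosed 24 h later with graded concentrations of test compound for 24 h, with DMSO solvent control. Proliferation was read by modified MTT assay and approximate IC20/IC50 reported; triplicates, three independent experiments. Culture media, all at 37°C/5% CO2, were: BxPC-3 and Capan-2 RPMI/10% FBS; MIA PaCa-2 high-glucose DMEM/10% FBS/5% horse serum; PANC-1 DMEM/10% FBS; HPNE HPNE base medium/5% FBS/EGF.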
On the technique in general: Formazan colour is commonly taken as a measure of viable cells.

For test [2], the system named is PANC-1. Kind of test: MTT proliferation assay, PANC-1 cells. Format: cell-based. Particulars: Homo sapiens, PANC-1, 24 h; for IC20: read-out: Approx. IC20; for IC50: read-out: Approx. IC50. An outline of the steps: as §1
The test system of test [3] is MIA PaCa-2. Kind of test: MTT proliferation assay, MIA PaCa-2 cells. Format: cell-based. Particulars: Homo sapiens, MIA PaCa-2, 24 h; for IC20: read-out: Approx. IC20; for IC50: read-out: Approx. IC50. An outline of the steps:
as §1

The test system of test [4] is Capan-2. Nature of the test: MTT proliferation assay, Capan-2 cells. Format: cell-based. The settings on record: Homo sapiens, Capan-2, 24 h; for IC20: read-out: Approx. IC20; for IC50: read-out: Approx. IC50. An outline of the steps:
as §1

Test [5] deals with BxPC-3. Kind of test: MTT proliferation assay, BxPC-3 cells. In kind it is cell-based. The settings on record: Homo sapiens, BXPC-3, 24 h; for IC20: read-out: Approx. IC20; for IC50: read-out: Approx. IC50. An outline of the steps:
as §1

Test [6] concerns Capan-2. Kind of test: Annexin V apoptosis assay, Capan-2. Format: cell-based, human. The settings on record: 24h, Nx 50 μg/mL, GEM 0.5 μM, alone or in combination.
The test system of test [7] is phospho-p65 (pp65). Nature of the test: Immunoblot analysis of pp65. In kind it is cell-based, human. Particulars: MIA PaCa-2; 24h; GEM 0.5 μM alone or with Nx 20 μg/mL. In general terms: A western blot detects proteins with antibodies after separation by electrophoresis.
The subject of test [8] is p105. Kind of test: Immunoblot analysis of p105. In kind it is cell-based, human. The settings on record: MIA PaCa-2; 24h; GEM 0.5 μM alone or with Nx 20 μg/mL. Put shortly:
(§2)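 MIA PaCa-2 cells were exposed for 24 h to medium alone, test extract (20 μg/mL), nucleoside drug (0.5 μM), or both. They were lysed in 2x SDS buffer with protease and phosphatase inhibitors, run on 10% SDS-PAGE and transferred to nitrocellulose. Blocking was 1 h at RT in 5% milk or 5% BSA/TBST, primary antibody 2 h at RT, then HRP secondary 1 h. Detection was ECL; blots are representative of three independent experiments.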

For test [9], the system named is p50. Nature of the test: Immunoblot analysis of p50. Format: cell-based, human. The settings on record: MIA PaCa-2; 24h; GEM 0.5 μM alone or with Nx 20 μg/mL. Put shortly: as §2
In test [10] the test system is GEM-resistant BxPC-3 (GRB) cells. Kind of test: Proliferation assay, GEM-resistant BxPC-3. In kind it is cell-based, human. Particulars: 24h.
The test system of test [11] is GEM-resistant Capan-2 (GRC) cells. Nature of the test: Proliferation assay, GEM-resistant Capan-2. Format: cell-based, human. Particulars: 24h. An outline of the steps:
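The resistant Capan-2 line was derived by stepwise nucleoside drug exposure: 5 μM for 4 days, 5 μM for 1 week, 7.5 μM for 1 week, each followed by drug-free recovery, then 10 μM for 4 months. It was kept in RPMI/10% FBS plus drug. Resistant and parental cells were treated with graded doses for 24 h, and proliferation was read by MTT; triplicates, three independent experiments.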

In the case of `CCCCC[N+]12CCc3cc4c(cc3C1Cc1ccc(OC)c(OC)c1C2)OCO4.[Cl-]` (centres unmarked) [Ber 2-4, 9,10-dimethoxy-7-pentyl-5,6,7,8,13,13a-hexahydro-[1,3]dioxolo[4,5-g]isoquinolino[3,2-a]isoquinolin-7-ium chloride], the 20% effect concentration (IC20) in [1] is ~25 µg/mL; in test [2], ~1 µg/mL; in [3], ~10 µg/mL; in [4], ~5 µg/mL; in test [5], ~5 µg/mL. Further, the half-maximal inhibitory concentration (IC50) is ~75 µg/mL in [1]; ~5 µg/mL in [2]; ~30 µg/mL in test [3]; ~75 µg/mL in test [4]; ~25 µg/mL in test [5].

In the case of `COc1ccc2c(c1OC)C[N+]1(Cc3ccc(Br)cc3)CCc3cc4c(cc3C1C2)OCO4.[Br-]` (centres unmarked) [Ber 2-8, 7-(4-bromobenzyl)-9,10-dimethoxy-5,6,7,8,13,13a-hexahydro-[1,3]dioxolo[4,5-g]isoquinolino[3,2-a]isoquinolin-7-ium bromide], the IC20 in test [1] was ~25 µg/mL; in test [2] it was ~5 µg/mL; in test [3] it was ~5 µg/mL. The values for the 50% inhibitory concentration (IC50) in [1], in test [2] and in test [3] were ~50 µg/mL, ~50 µg/mL and ~20 µg/mL, respectively.

In the case of `COc1ccc2cc3[n+](cc2c1OC)CCc1cc2c(cc1-3)OCO2` [Berberine], the concentration for an effect of 20% (IC20) in [1] was ~5 µg/mL; in [2], ~2.5 µg/mL; in test [3] it was ~5 µg/mL; in [4], ~5 µg/mL; in test [5], ~5 µg/mL. The 50% inhibitory concentration (IC50) in test [1] was ~75 µg/mL; in [2], ~50 µg/mL; in [3] it was ~25 µg/mL; in test [4], ~75 µg/mL; in test [5], ~25 µg/mL.

On to `Nc1ccn([C@@H]2O[C@H](CO)[C@@H](O)C2(F)F)c(=O)n1` [GEM, gemcitabine], for which the “apoptosis induction (Annexin V)” value in test [6] was “did not observe Annexin positive cells”. In addition, the “levels of pp65” value in test [7] was “induced”. In addition, the “levels of p105” value in test [8] is “induced”. Further, the “levels of p50” value in test [9] was “induced”. The “proliferation of GRB cells compared to WT parental BxPC-3” value in test [10] was “significantly higher level of tolerance”. Also, the “proliferation of GRC cells compared to WT parental Capan-2” value in test [11] is “significantly higher level of tolerance”.

(Values after PMC5800424 (Molecular carcinogenesis, 2016).)
